Reference: ChEMBL document CHEMBL1157626, “A concise synthesis of 1,4-dihydro-[1,4]diazepine-5,7-dione, a novel 7-TM receptor ligand core structure with melanocortin receptor agonist activity” (Bioorg Med Chem, 2010)
Activity calls are given as the source filed them. The rule behind the calls is not given here.

Tests used:
Melanocortin receptor 4 [1] = target: T1, Melanocortin receptor 4 (Homo sapiens, UniProt P32245); assay: Agonist activity at human MC4R expressed in CHO cells after 4 hrs by luciferase reporter gene assay relative to alpha-melanocyte stimulating hormone; format: functional, cell-based
T1 sequence (P32245 whole entry): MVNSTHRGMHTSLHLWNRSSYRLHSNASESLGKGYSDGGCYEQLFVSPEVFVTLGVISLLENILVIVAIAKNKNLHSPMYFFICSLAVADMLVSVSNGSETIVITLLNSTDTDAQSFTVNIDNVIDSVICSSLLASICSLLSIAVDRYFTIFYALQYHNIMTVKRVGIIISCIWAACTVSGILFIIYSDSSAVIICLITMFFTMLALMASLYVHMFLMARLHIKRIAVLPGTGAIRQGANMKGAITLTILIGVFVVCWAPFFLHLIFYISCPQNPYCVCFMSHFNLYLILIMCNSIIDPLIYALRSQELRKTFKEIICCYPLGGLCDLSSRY
Outline: (§1)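 CHO-6xCRE-luc+ cells expressing the human receptor, plated at 4000 cells/well in DMEM/F12 with 10% FBS 48 h before assay. Switched to serum-free medium 16 h before compound addition, then incubated 4 h at 37 °C. Luciferase read after 10 min dark adaptation. Activity expressed as % of fold stimulation by 1 × 10^-7 M NDP-aMSH (duplicate control wells).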

[2] = target: T2, Melanocyte-stimulating hormone receptor (Homo sapiens, UniProt Q01726); assay: Agonist activity at human MC1R expressed in CHO cells after 4 hrs by luciferase reporter gene assay; format: functional, cell-based; conditions: read-out: pEC50 (converted); outline: as §1
Target sequence in this assay (Q01726 whole entry): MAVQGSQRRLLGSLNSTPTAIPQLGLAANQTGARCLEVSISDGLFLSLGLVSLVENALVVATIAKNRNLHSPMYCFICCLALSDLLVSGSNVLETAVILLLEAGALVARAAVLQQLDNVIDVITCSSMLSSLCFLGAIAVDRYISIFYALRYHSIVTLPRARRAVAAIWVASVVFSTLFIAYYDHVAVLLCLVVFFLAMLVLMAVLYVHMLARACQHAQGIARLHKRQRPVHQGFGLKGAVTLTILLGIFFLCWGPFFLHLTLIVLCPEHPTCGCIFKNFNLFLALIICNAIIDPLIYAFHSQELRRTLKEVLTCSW

[3] = Cmax in Sprague-Dawley rat at 10 mg/kg, po; format: ADME, organism-based; set-up: dose 10 mg/kg, route oral; conditions: in vivo
Outline: (§2)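 Single oral dose to Sprague Dawley rats, given as a suspension in 50% PEG/25% EtOH/25% H2O. Plasma samples collected over time to build the pharmacokinetic profile.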

Rattus norvegicus [4] = assay: Anorexigenic activity in lean Sprague-Dawley rat assessed as suppression of peptide YY-induced food intake during day light cycle period at 25 mg/kg, po administered 30 mins before peptide YY challenge; format: functional, organism-based; set-up: dose 25 mg/kg
Outline: (§3)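 Sated lean Sprague-Dawley rats with third-ventricle cannulae dosed by oral gavage at 10:30 AM. Vehicle was 50% PEG500/25% EtOH/25% water. 0.23 nmol PYY given ICV in sterile saline at 11:00 AM. Intake logged every half hour through the light period and the dark cycle (6 PM–6 AM). N = 5/group.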

Melanocortin receptor 4 [5] = target: T1, Melanocortin receptor 4; assay: Agonist activity at human MC4R expressed in CHO cells after 4 hrs by luciferase reporter gene assay; format: functional, cell-based; conditions: read-out: pEC50 (converted); outline: as §1
Rattus norvegicus [6] = assay: Anorexigenic activity in lean Sprague-Dawley rat assessed as suppression of peptide YY-induced nocturnal food intake during dark cycle period at 25 mg/kg, po administered 30 mins before peptide YY challenge; format: functional, organism-based; set-up: dose 25 mg/kg; outline: as §3
[7] = Tmax in Sprague-Dawley rat at 10 mg/kg, po; format: ADME, organism-based; set-up: dose 10 mg/kg, route oral; conditions: in vivo; outline: as §2
[8] = AUC (0 to infinity) in Sprague-Dawley rat at 10 mg/kg, po; format: ADME, organism-based; set-up: dose 10 mg/kg, route oral, time infinity; conditions: plasma; outline: as §2
[9] = target: T2, Melanocyte-stimulating hormone receptor; assay: Agonist activity at human MC1R expressed in CHO cells after 4 hrs by luciferase reporter gene assay relative to alpha-melanocyte stimulating hormone; format: functional, cell-based; set-up: concentration or dose not given beside the values; outline: as §1
Target sequence in this assay (Q01726 whole entry, looked up): as the sequence (Q01726 whole entry) above

Rattus norvegicus [10] = assay: Anorexigenic activity in lean Sprague-Dawley rat assessed as suppression of peptide YY-induced food intake during day light cycle period at 5 mg/kg, po administered 30 mins before peptide YY challenge; format: functional, organism-based; set-up: dose 5 mg/kg; outline: as §3
Rattus norvegicus [11] = assay: Anorexigenic activity in lean Sprague-Dawley rat assessed as suppression of nocturnal food intake during dark cycle period at 25 mg/kg, po administered prior to onset of nocturnal cycle; format: functional
[12] = Half life in Sprague-Dawley rat at 10 mg/kg, po; format: ADME, organism-based; set-up: dose 10 mg/kg, route oral; conditions: in vivo; outline: as §2
[13] = Oral bioavailability in Sprague-Dawley rat at 10 mg/kg; format: ADME, organism-based; conditions: in vivo; outline: as §2

- Activity (Melanocortin receptor 4 [1]): 53
- EC50 [2]: 0.0158 µM
- Cmax [3]: 0.123 µg/mL
- EC50 (Melanocortin receptor 4 [5]): 0.339 µM
- Tmax [7]: 0.67 h
- AUC(0-inf) [8]: 0.26 µg·h/mL
- Activity [9]: 82%
- half-life [12]: 1.5 h
- bioavailability [13]: 6.2%
Structure (SMILES): COc1ccc(N(C(=O)CN2C=CN(c3ccccc3)C(=O)[C@H](Cc3n[nH]c4ccccc34)C2=O)C(C)C)cc1
- inhibition (Rattus norvegicus [4]): Active
- inhibition (Rattus norvegicus [6]): Active
- inhibition (Rattus norvegicus [10]): Active
- inhibition in vivo at 25 mg/kg (Rattus norvegicus [11]): 20%
